Results as given in ChEMBL document CHEMBL4406918, “Inhibitory Effects of Multivalent Polypeptides on the Proliferation and Metastasis of Breast Cancer Cells” (ACS Med Chem Lett, 2019).
Activity calls are given as the source filed them. The rule behind the calls is not given here.

Assays:
[1] = Toxicity in BALB/c mouse xenografted with mouse 4T1 cells assessed as change in blood urea nitrogen level at 10 mg/kg administered intratumorally and measured after 24 days; format: organism-based; conditions: in vivo, other, 576 h
4T1 [2] = assay: Antitumour activity against mouse 4T1 cells xenografted in BALB/c mouse assessed as increase in damage of tumor tissue at 10 mg/kg administered intratumorally and measured after 24 days by H and E staining based inverted optical microscopic method; format: functional, organism-based
In short: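 Tumours from 4T1-bearing BALB/c mice given 6 doses of 10 mg/kg (saline control) were sectioned and stained with H&E, plus CD31, Ki-67 and TUNEL.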

[3] = Stability in fetal bovine serum assessed as parent compound remaining measured after 12 hrs by RP-HPLC analysis; format: ADME, cell-free, Bos taurus; conditions: cattle, read-out: Stability
In short: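 Peptides incubated in serum, and the fraction of intact YSL was measured over time up to 12 h, including a 4 h point.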

4T1 [4] = assay: Antiproliferative activity against mouse 4T1 cells at 0.1 mM incubated for 24 hrs by MTT assay; format: functional, cell-based
4T1 [5] = assay: Antiproliferative activity against mouse 4T1 cells assessed as cell death at 0.2 mM incubated for 24 hrs by MTT assay relative to control; format: functional
In short: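 Mouse 4T1 breast cancer cells exposed for 24 h (doses include 0.1 and 0.2 mM), then read by MTT for viability or cell death. Mean ± SD, n = 6.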

4T1 [6] = assay: Induction of apoptosis in mouse 4T1 cells at 0.4 mM incubated for 24 hrs by PI staining based inverted microscopic method; format: functional, cell-based
In short: (§1)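 Live–dead staining of 4T1 cells after 24 h exposure to 0.4 mM, read by PI staining. A 0.8 mM level was also examined.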

4T1 [7] = assay: Induction of cell death in mouse 4T1 cells incubated for 24 hrs by PI staining based inverted microscopic method; format: functional; in short: as §1
4T1 [8] = assay: Induction of cell cycle arrest in mouse 4T1 cells assessed as accumulation at S phase at 0.4 mM incubated for 24 hrs by PI staining based flow cytometric analysis (Rvb =42.35%); format: functional
4T1 [9] = assay: Induction of cell cycle arrest in mouse 4T1 cells assessed as accumulation at G2/M phase at 0.4 mM incubated for 24 hrs by PI staining based flow cytometric analysis (reference value: 19.82%); format: functional
4T1 [10] = assay: Induction of apoptosis in mouse 4T1 cells assessed as viable cells at 0.4 mM incubated for 24 hrs by Annexin V-FITC/PI based FACS analysis (reference value: 92.2%); format: functional; conditions: 4T1, 24 h, read-out: Activity
4T1 [11] = assay: Induction of apoptosis in mouse 4T1 cells assessed as late apoptotic cells at 0.4 mM incubated for 24 hrs by Annexin V-FITC/PI based FACS analysis (reference value: 6.62%); format: functional
4T1 [12] = assay: Induction of apoptosis in mouse 4T1 cells assessed as necrotic cells at 0.4 mM incubated for 24 hrs by Annexin V-FITC/PI based FACS analysis (reference value: 0.47%); format: functional
4T1 [13] = assay: Inhibition of cell migration in mouse 4T1 cells assessed as wound closure rate at 0.2 mM measured up to 36 hrs by inverted optical microscopic method based wound healing assay (reference value: 82%); format: functional; design: scale not given: the % may be the effect or the level left
4T1 [14] = assay: Inhibition of cell migration in mouse 4T1 cells assessed as migration frequency at 0.2 mM incubated for 24 hrs by crystal violet staining based transwell assay relative to control; format: functional; design: scale not given: the % may be the effect or the level left
In short: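 4T1 cells, Transwell migration with 24 h exposure to 0.2 mM. Migration rate comes from counting cells on the bottom of the porous membrane. Mean ± SD, n = 3.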

4T1 [15] = assay: Potency index, ratio of test compound effect to YSL effect for inhibition of cell migration in mouse 4T1 cells; format: functional
4T1 [16] = assay: Inhibition of metastasis in mouse 4T1 cells assessed as formation of pseudopods at 0.2 mM incubated for 24 hrs by SEM analysis; format: functional, cell-based
In short: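 4T1 cells treated 24 h, then imaged by scanning electron microscopy for pseudopod formation. Dendrimers were tested at 0.2 mM and the reference at 10–5 mM.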

4T1 [17] = assay: Inhibition of metastasis in mouse 4T1 cells assessed as disruption in F-actin arrangement at 0.2 mM incubated for 24 hrs by Hoechst 33342 staining based confocal laser scanning microscopic method; format: functional, cell-based
In short: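 After 24 h at 0.2 mM, 4T1 cells were stained for F-actin with Alexa Fluor 488 phalloidin and for nuclei with Hoechst 33342, then imaged by fluorescence for cytoskeletal arrangement and cell morphology.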

4T1 [18] = assay: Inhibition of metastasis in mouse 4T1 cells assessed as cell shrinkage at 0.2 mM incubated for 24 hrs by Hoechst 33342 staining based confocal laser scanning microscopic method; format: functional
In short: (§2)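 After 24 h treatment, 4T1 cells were stained with Alexa Fluor 488 phalloidin for F-actin and Hoechst 33342 for nuclei, then imaged by fluorescence microscopy to assess cytoskeleton and cell morphology.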

4T1 [19] = assay: Inhibition of metastasis in mouse 4T1 cells assessed as shortening in actin filaments at 0.2 mM incubated for 24 hrs by Hoechst 33342 staining based confocal laser scanning microscopic method; format: functional, cell-based; in short: as §2
4T1 [20] = assay: Antitumour activity against mouse 4T1 cells xenografted in BALB/c mouse assessed as inhibition in tumor growth at 10 mg/kg administered intratumorally and measured every 3 days for 24 days; format: functional, organism-based
In short: (§3)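 BALB/c mice bearing subcutaneous 4T1 tumours received 6 doses of 10 mg/kg, with equal YSL-monomer molar amounts across compounds and saline as control. Tumour volume growth curves and body weights were tracked. Mean ± SD, n = 5.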

4T1 [21] = assay: Antitumour activity against mouse 4T1 cells xenografted in BALB/c mouse assessed as increase in cytotoxic tumor cell death at 10 mg/kg administered intratumorally and measured after 24 days by H and E staining based inverted optical microscopic method; format: functional, organism-based
In short: (§4)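 BALB/c mice bearing subcutaneous 4T1 tumours received 6 doses at 10 mg/kg body weight, matched for YSL monomer molar amount, with saline as control. Tumour sections were stained for H&E, CD31, Ki-67 and TUNEL. n = 5.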

4T1 [22] = assay: Antitumour activity against mouse 4T1 cells xenografted in BALB/c mouse assessed as […] at 10 mg/kg administered intratumorally and measured after 24 days by H and E staining based inverted optical microscopic method; format: functional, organism-based; in short: as §4
4T1 [23] = assay: Antitumour activity against mouse 4T1 cells xenografted in BALB/c mouse assessed as reduction in number of Ki67 positive tumor cells at 10 mg/kg administered intratumorally and measured after 24 days by H and E staining based inverted optical microscopic method; format: functional, organism-based; in short: as §4
4T1 [24] = assay: Antitumour activity against mouse 4T1 cells xenografted in BALB/c mouse assessed as reduction in number of lung tumor metastatic nodules at 10 mg/kg administered intratumorally and measured after 24 days by H and E staining based inverted optical microscopic method; format: functional, organism-based
In short: (§5)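 After 6 doses of 10 mg/kg to 4T1 tumour-bearing BALB/c mice (saline control), lungs were photographed whole and examined histopathologically for the number and size of metastatic nodules.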

4T1 [25] = assay: Antitumour activity against mouse 4T1 cells xenografted in BALB/c mouse assessed as reduction in size of lung tumor metastatic nodules at 10 mg/kg administered intratumorally and measured after 24 days by H and E staining based inverted optical microscopic method; format: functional, organism-based; in short: as §5
[26] = Toxicity in BALB/c mouse xenografted with mouse 4T1 cells assessed as induction of morphological lesions in kidney at 10 mg/kg administered intratumorally and measured after 24 days by H and E staining based inverted optical microscopic method; format: organism-based; conditions: in vivo, other, 576 h
[27] = Toxicity in BALB/c mouse xenografted with mouse 4T1 cells assessed as change in body weight at 10 mg/kg administered intratumorally and measured after 24 days; format: organism-based; conditions: in vivo, other, 576 h; in short: as §3

Question: For COC(=O)[C@H](CCCCNC(=O)[C@H](CCCCNC(=O)[C@H](CCCCNC(=O)[C@H](CC(C)C)NC(=O)[C@H](CO)NC(=O)[C@@H](N)Cc1ccc(O)cc1)NC(=O)[C@H](CC(C)C)NC(=O)[C@H](CO)NC(=O)[C@@H](N)Cc1ccc(O)cc1)NC(=O)[C@H](CCCCNC(=O)[C@H](CC(C)C)NC(=O)[C@H](CO)NC(=O)[C@@H](N)Cc1ccc(O)cc1)NC(=O)[C@H](CC(C)C)NC(=O)[C@H](CO)NC(=O)[C@@H](N)Cc1ccc(O)cc1)NC(=O)[C@H](CCCCNC(=O)[C@H](CCCCNC(=O)[C@H](CC(C)C)NC(=O)[C@H](CO)NC(=O)[C@@H](N)Cc1ccc(O)cc1)NC(=O)[C@H](CC(C)C)NC(=O)[C@H](CO)NC(=O)[C@@H](N)Cc1ccc(O)cc1)NC(=O)[C@H](CCCCNC(=O)[C@H](CC(C)C)NC(=O)[C@H](CO)NC(=O)[C@@H](N)Cc1ccc(O)cc1)NC(=O)[C@H](CC(C)C)NC(=O)[C@H](CO)NC(=O)[C@@H](N)Cc1ccc(O)cc1, which Activity [1] is on record?
Answer: Non-Toxic

Question: What about the Activity (4T1 [2]) of the same molecule?
Answer: Active

Question: What about the remaining at 12 h [3] of the same molecule?
Answer: > 80%

Question: And the Activity (4T1 [4])?
Answer: inactive

Question: And the Activity (4T1 [5])?
Answer: 20%

Question: And the Activity (4T1 [6])?
Answer: Active

Question: What about the Activity (4T1 [7]) of the same molecule?
Answer: Dose-dependent effect

Question: And the Activity (4T1 [8])?
Answer: 46.42%

Question: And the Activity (4T1 [9])?
Answer: 7.08%

Question: What about the viability at 400 µM (4T1 [10]) of the same molecule?
Answer: 37.5%

Question: And the Activity (4T1 [11])?
Answer: 56.2%

Question: And the Activity (4T1 [12])?
Answer: 2.41%

Question: What about the Activity (4T1 [13]) of the same molecule?
Answer: 30%

Question: What about the Activity (4T1 [14]) of the same molecule?
Answer: 10%

Question: What about the Ratio (4T1 [15]) of the same molecule?
Answer: 4.5

Question: What about the inhibition (4T1 [16]) of the same molecule?
Answer: inactive

Question: And the “F-actin disruption (qualitative)” value (4T1 [17])?
Answer: Active

Question: And the inhibition (4T1 [18])?
Answer: Active

Question: And the inhibition (4T1 [19])?
Answer: Active

Question: And the Activity (4T1 [20])?
Answer: Active

Question: What about the Activity (4T1 [21]) of the same molecule?
Answer: Active

Question: And the Activity (4T1 [22])?
Answer: Active

Question: And the Activity (4T1 [23])?
Answer: Active

Question: And the Activity (4T1 [24])?
Answer: Active

Question: And the Activity (4T1 [25])?
Answer: Active

Question: And the Activity [26]?
Answer: Non-Toxic

Question: And the Activity [27]?
Answer: Non-Toxic
